ChEMBL document CHEMBL4373711, “Development of 3,5-Dinitrophenyl-Containing 1,2,4-Triazoles and Their Trifluoromethyl Analogues as Highly Efficient Antitubercular Agents Inhibiting Decaprenylphosphoryl-β-d-ribofuranose 2'-Oxidase” (J Med Chem, 2019)
In brackets after ≈: the same amount, converted by molar mass. Activity calls are given as the source filed them. The rule behind the calls is not given here.

Assays:
[1] = test system: Mycobacterium tuberculosis; assay: Antimycobacterial activity against XDR Mycobacterium tuberculosis Praha 131 after 14 days; assay type: functional; conditions: Praha 131, 336 h
In short: (§1)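 M. tuberculosis strains (H37Rv and clinical MDR/XDR isolates) tested by microdilution in Šula's semisynthetic medium. Compounds were dissolved in DMSO and tested at 32 to 0.03 µM in twofold steps. Inoculum was a 1.0 McFarland suspension diluted 10-3. Plates were incubated at 37 °C and read at 14 and 21 days.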

[2] = test system: Mycobacterium tuberculosis; assay: Antimycobacterial activity against Mycobacterium tuberculosis H37Rv CNCTC My 331/88 after 21 days; assay type: functional; conditions: H37Rv CNCTC My 331/88, 504 h; in short: as §1
Klebsiella pneumoniae = assay: Antibacterial activity against Klebsiella pneumoniae at highest concentration measured after 24 to 48 hrs by alamar blue dye based broth microdilution assay; assay type: functional, organism-based
Mycobacterium avium [3] = assay: Antimycobacterial activity against Mycobacterium avium CNCTC My 330/88 after 21 days; assay type: functional; conditions: CNCTC My 330/88, 504 h
In short: (§2)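 M. avium was tested by microdilution in Šula's semisynthetic medium, with compounds dissolved in DMSO and serially diluted from 1000 down to 1. Inoculum was a 1.0 McFarland suspension diluted 10-5. Plates were incubated at 37 °C and read at 14 and 21 days. […] Isoniazid and rifampicin served as standards.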

[4] = Genotoxicity in Salmonella typhimurium TA98 at 30 uM in presence of rat liver S9 fraction by Ames test; assay type: toxicity, subcellular; conditions: salmonella enterica subsp. enterica serovar typhimurium, s9, 30 µM
In short: (§3)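 Microplate fluctuation Ames reverse-mutation test following kit instructions; TA98 detects frameshift and TA100 base-exchange mutations. Compound at 30 µM final with Aroclor-1254-induced rat liver S9 plus cofactors.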

[5] = test system: Mycobacterium tuberculosis; assay: Antimycobacterial activity against XDR Mycobacterium tuberculosis Praha 131 after 21 days; assay type: functional; conditions: Praha 131, 504 h; in short: as §1
Mycobacterium kansasii [6] = assay: Antimycobacterial activity against Mycobacterium kansasii 6509/96 after 7 days; assay type: functional; conditions: 6509/96, 168 h
In short: (§4)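 Microdilution in Šula's semisynthetic medium; compounds in DMSO at 32–0.03 µM. Inoculum from 1.0 McFarland suspension diluted 10-4. […] Isoniazid and rifampicin as reference drugs.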

Mycobacterium kansasii [7] = assay: Antimycobacterial activity against Mycobacterium kansasii CNCTC My 235/80 after 14 days; assay type: functional; conditions: CNCTC My 235/80, 336 h; in short: as §4
HepG2 = assay: Cytotoxicity against human HepG2 cells assessed as reduction in cell viability after 48 hrs by CellTiter 96 aqueous one solution assay; assay type: cell-based; conditions: HepG2, 48 h
Mycobacterium kansasii [8] = assay: Antimycobacterial activity against Mycobacterium kansasii 6509/96 after 21 days; assay type: functional; conditions: 6509/96, 504 h; in short: as §4
[9] = Genotoxicity in Salmonella typhimurium TA100 at 30 uM in presence of rat liver S9 fraction by Ames test; assay type: toxicity, subcellular; conditions: salmonella enterica subsp. enterica serovar typhimurium, s9, 30 µM; in short: as §3
A-431 = assay: Cytotoxicity against human A431 cells assessed as reduction in cell viability after 48 hrs by CellTiter 96 aqueous one solution assay; assay type: cell-based; conditions: A-431, 48 h
Aspergillus fumigatus = assay: Antifungal activity against Aspergillus fumigatus ATCC 204305 at highest concentration measured after 24 to 48 hrs by alamar blue dye based broth microdilution assay; assay type: functional, organism-based
Mycobacterium kansasii [10] = assay: Antimycobacterial activity against Mycobacterium kansasii 6509/96 after 14 days; assay type: functional; conditions: 6509/96, 336 h; in short: as §4
[11] = test system: Staphylococcus epidermidis; assay: Antibacterial activity against Staphylococcus epidermidis at highest concentration measured after 24 to 48 hrs by alamar blue dye based broth microdilution assay; assay type: functional, organism-based
[12] = Cytotoxicity against human A431 cells assessed as cell viability at 30 uM after 48 hrs by CellTiter 96 aqueous one solution assay relative to control; assay type: cell-based, A-431; conditions: read-out: Activity
In short: (§5)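 HepG2 (DMEM, 10% FBS, 1 mM pyruvate) or A431 (DMEM, 10% FBS) seeded 10,000 cells/well, 24 h at 37 °C, 5% CO2, then 30 µM compound for 48 h. MTS reagent 60 min, absorbance 490 nm, background subtracted; 0.1% DMSO vehicle = 100%, 10% SDS = 0% viability.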

Staphylococcus aureus [13] = assay: Antibacterial activity against Staphylococcus aureus subsp. aureus ATCC 29213 CCM 4223 at highest concentration measured after 24 to 48 hrs by alamar blue dye based broth microdilution assay; assay type: functional, organism-based
Serratia marcescens = assay: Antibacterial activity against Serratia marcescens at highest concentration measured after 24 to 48 hrs by alamar blue dye based broth microdilution assay; assay type: functional, organism-based
[14] = test system: Trichophyton interdigitale; assay: Antifungal activity against Trichophyton interdigitale ATCC 9533 CCM 8377 at highest concentration measured after 72 to 120 hrs by alamar blue dye based broth microdilution assay; assay type: functional
Candida parapsilosis = assay: Antifungal activity against Candida parapsilosis ATCC 22019 CCM 8260 at highest concentration measured after 24 to 48 hrs by alamar blue dye based broth microdilution assay; assay type: functional, organism-based
Mycobacterium kansasii [15] = assay: Antimycobacterial activity against Mycobacterium kansasii CNCTC My 235/80 after 7 days; assay type: functional; conditions: CNCTC My 235/80, 168 h; in short: as §4
Aspergillus flavus = assay: Antifungal activity against Aspergillus flavus CCM 8363 at highest concentration measured after 24 to 48 hrs by alamar blue dye based broth microdilution assay; assay type: functional, organism-based
Mycobacterium kansasii [16] = assay: Antimycobacterial activity against Mycobacterium kansasii CNCTC My 235/80 after 21 days; assay type: functional; conditions: CNCTC My 235/80, 504 h; in short: as §4
Lichtheimia corymbifera = assay: Antifungal activity against Lichtheimia corymbifera CCM 8077 at highest concentration measured after 24 to 48 hrs by alamar blue dye based broth microdilution assay; assay type: functional, organism-based
Mycobacterium avium [17] = assay: Antimycobacterial activity against Mycobacterium avium CNCTC My 330/88 after 14 days; assay type: functional; conditions: CNCTC My 330/88, 336 h; in short: as §2
Candida albicans = assay: Antifungal activity against Candida albicans ATCC 24433 CCM 8320 at highest concentration measured after 24 to 48 hrs by alamar blue dye based broth microdilution assay; assay type: functional, organism-based
[18] = test system: Mycobacterium tuberculosis; assay: Antimycobacterial activity against Mycobacterium tuberculosis H37Rv CNCTC My 331/88 after 14 days; assay type: functional; conditions: H37Rv CNCTC My 331/88, 336 h; in short: as §1
Enterococcus faecalis = assay: Antibacterial activity against Enterococcus faecalis ATCC 29212 CCM 4224 at highest concentration measured after 24 to 48 hrs by alamar blue dye based broth microdilution assay; assay type: functional, organism-based
Staphylococcus aureus [19] = assay: Antibacterial activity against methicillin-resistant Staphylococcus aureus subsp. aureus ATCC 43300 CCM 4750 at highest concentration measured after 24 to 48 hrs by alamar blue dye based broth microdilution assay; assay type: functional, organism-based
Candida tropicalis = assay: Antifungal activity against Candida tropicalis ATCC 750 CCM 8264 at highest concentration measured after 24 to 48 hrs by alamar blue dye based broth microdilution assay; assay type: functional, organism-based
Pichia kudriavzevii = assay: Antifungal activity against Candida krusei ATCC 6258 CCM8271 at highest concentration measured after 24 to 48 hrs by alamar blue dye based broth microdilution assay; assay type: functional, organism-based
[20] = Cytotoxicity against human HepG2 cells assessed as cell viability at 30 uM after 48 hrs by CellTiter 96 aqueous one solution assay relative to control; assay type: cell-based; conditions: read-out: Activity; in short: as §5
Pseudomonas aeruginosa = assay: Antibacterial activity against Pseudomonas aeruginosa ATCC 27853 CCM 3955 at highest concentration measured after 24 to 48 hrs by alamar blue dye based broth microdilution assay; assay type: functional, organism-based
Escherichia coli = assay: Antibacterial activity against Escherichia coli ATCC 25922 CCM 3954 at highest concentration measured after 24 to 48 hrs by alamar blue dye based broth microdilution assay; assay type: functional, organism-based

SMILES	MIC99 [1] [µM]	MIC99 [2] [µM]	Activity (Klebsiella pneumoniae)	MIC99 (Mycobacterium avium [3]) [µM]	MIC99 [5] [µM]	MIC99 (Mycobacterium kansasii [6]) [µM]	MIC99 (Mycobacterium kansasii [7]) [µM]	IC50 (HepG2) [µM]	MIC99 (Mycobacterium kansasii [8]) [µM]	IC50 (A-431) [µM]	Activity (Aspergillus fumigatus)	MIC99 (Mycobacterium kansasii [10]) [µM]	Activity [11]	viability at 48 h, 30 µM [12] [%]	Activity (Staphylococcus aureus [13])	MIC99 (Mycobacterium kansasii [15]) [µM]	MIC99 (Mycobacterium kansasii [16]) [µM]	MIC99 (Mycobacterium avium [17]) [µM]	MIC99 [18] [µM]	viability at 48 h, 30 µM [20] [%]	also measured
Cn1c(SCc2ccc(Cl)cc2)nnc1-c1cc([N+](=O)[O-])cc([N+](=O)[O-])c1	0.125 (≈ 0.0507 µg/mL)	0.125 (≈ 0.0507 µg/mL)	inactive	8 (≈ 3.25 µg/mL)	0.125 (≈ 0.0507 µg/mL)	0.125 (≈ 0.0507 µg/mL)	0.5 (≈ 0.203 µg/mL)	> 30	0.5 (≈ 0.203 µg/mL)	> 30	inactive	0.25 (≈ 0.101 µg/mL)	inactive	85	inactive	0.25 (≈ 0.101 µg/mL)	0.5 (≈ 0.203 µg/mL)	8 (≈ 3.25 µg/mL)	0.125 (≈ 0.0507 µg/mL)	104	Activity [4]: Non-Toxic; Activity [9]: Non-Toxic; Activity (Serratia marcescens): inactive; Activity [14]: inactive; Activity (Candida parapsilosis): inactive; Activity (Aspergillus flavus): inactive; Activity (Lichtheimia corymbifera): inactive; Activity (Candida albicans): inactive; Activity (Enterococcus faecalis): inactive; Activity (Staphylococcus aureus [19]): inactive; Activity (Candida tropicalis): inactive; Activity (Pichia kudriavzevii): inactive; Activity (Pseudomonas aeruginosa): inactive; Activity (Escherichia coli): inactive
O=[N+]([O-])c1cc(-c2nnc(SCc3ccc(Cl)c(Cl)c3)n2Cc2ccccc2)cc(C(F)(F)F)c1	2 (≈ 1.08 µg/mL)	2 (≈ 1.08 µg/mL)		250 (≈ 135 µg/mL)	2 (≈ 1.08 µg/mL)	4 (≈ 2.16 µg/mL)	4 (≈ 2.16 µg/mL)	> 30	8 (≈ 4.31 µg/mL)	> 30		4 (≈ 2.16 µg/mL)		80		4 (≈ 2.16 µg/mL)	4 (≈ 2.16 µg/mL)	250 (≈ 135 µg/mL)	2 (≈ 1.08 µg/mL)	104	Activity [4]: Non-Toxic; Activity [9]: Non-Toxic
O=[N+]([O-])c1cc(CSc2nnc(-c3ccc(Br)cc3)n2Cc2ccccc2)cc([N+](=O)[O-])c1	4 (≈ 2.11 µg/mL)	4 (≈ 2.11 µg/mL)	inactive	250 (≈ 132 µg/mL)	4 (≈ 2.11 µg/mL)	2 (≈ 1.05 µg/mL)	2 (≈ 1.05 µg/mL)	> 30	4 (≈ 2.11 µg/mL)	> 30	inactive	4 (≈ 2.11 µg/mL)	inactive	93	inactive	1 (≈ 0.526 µg/mL)	4 (≈ 2.11 µg/mL)	250 (≈ 132 µg/mL)	2 (≈ 1.05 µg/mL)	173	Activity (Serratia marcescens): inactive; Activity [14]: inactive; Activity (Candida parapsilosis): inactive; Activity (Aspergillus flavus): inactive; Activity (Lichtheimia corymbifera): inactive; Activity (Candida albicans): inactive; Activity (Enterococcus faecalis): inactive; Activity (Staphylococcus aureus [19]): inactive; Activity (Candida tropicalis): inactive; Activity (Pichia kudriavzevii): inactive; Activity (Pseudomonas aeruginosa): inactive; Activity (Escherichia coli): inactive
Cn1c(SCc2ccccc2)nnc1-c1cc([N+](=O)[O-])cc([N+](=O)[O-])c1	0.03 (≈ 0.0111 µg/mL)	0.03 (≈ 0.0111 µg/mL)	inactive	16 (≈ 5.94 µg/mL)	0.03 (≈ 0.0111 µg/mL)	0.06 (≈ 0.0223 µg/mL)	0.25 (≈ 0.0928 µg/mL)	> 30	0.25 (≈ 0.0928 µg/mL)	> 30	inactive	0.125 (≈ 0.0464 µg/mL)	inactive	108	inactive	0.25 (≈ 0.0928 µg/mL)	0.25 (≈ 0.0928 µg/mL)	16 (≈ 5.94 µg/mL)	0.03 (≈ 0.0111 µg/mL)	161	Activity (Serratia marcescens): inactive; Activity [14]: inactive; Activity (Candida parapsilosis): inactive; Activity (Aspergillus flavus): inactive; Activity (Lichtheimia corymbifera): inactive; Activity (Candida albicans): inactive; Activity (Enterococcus faecalis): inactive; Activity (Staphylococcus aureus [19]): inactive; Activity (Candida tropicalis): inactive; Activity (Pichia kudriavzevii): inactive; Activity (Pseudomonas aeruginosa): inactive; Activity (Escherichia coli): inactive
